Measurements as given in ChEMBL document CHEMBL4130552, “Design, synthesis and biological evaluation of novel benzimidazole amidines as potent multi-target inhibitors for the treatment of non-small cell lung cancer” (Eur J Med Chem, 2018).
Calls of active or inactive are those of the source. The rule behind the calls is not given here.

Assays:
[1] = system: CFPAC-1; experiment: Antiproliferative activity against human CFPAC-1 cells after 72 hrs by MTT assay; format: functional, cell-based; conditions: CFPAC-1, 72 h
How it was run: (§1)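 Cells seeded at 5000/well on day 0 in medium with 10% FBS, 2 mM L-glutamine, penicillin/streptomycin, 37 °C, 5% CO2. Compounds added at five 10-fold dilutions with DMSO ≤0.1%, then 72 h exposure. MTT absorbance converted to percentage growth versus untreated wells. IC50 by linear regression between bracketing concentrations. Quadruplicate points, three independent experiments.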

[2] = system: HeLa; experiment: Antiproliferative activity against human HeLa cells after 72 hrs by MTT assay; format: functional, cell-based; how it was run: as §1
[3] = system: SW-620; experiment: Antiproliferative activity against human SW620 cells after 72 hrs by MTT assay; format: functional, cell-based; conditions: SW-620, 72 h; how it was run: as §1
[4] = system: WI-38; experiment: Antiproliferative activity against human WI38 cells after 72 hrs by MTT assay; format: cell-based; conditions: WI-38, 72 h; how it was run: as §1
[5] = system: A549; experiment: Antiproliferative activity against human A549 cells after 72 hrs by MTT assay; format: functional, cell-based; conditions: A549, 72 h; how it was run: as §1
[6] = system: A549; experiment: Downregulation of PDE5 protein expression in human A549 cells at 2 times antiproliferative IC50 after 48 hrs by Western blot method; format: functional, cell-based
How it was run: (§2)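 Lysis in RIPA buffer (20 mM Tris-HCl pH 7.5, 150 mM NaCl, EDTA, EGTA, 1% NP-40, 1% deoxycholate, protease inhibitors). Blocking 1 h in 4% BSA/TBST, primary antibody overnight at 4 °C, HRP secondary 1 h, chemiluminescence. Densitometry normalised to alpha-tubulin; two independent experiments.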

[7] = target: Cellular tumor antigen p53 (Homo sapiens) (UniProt P04637); experiment: Inhibition of p53 phosphorylation at Ser-15 residue in human A549 cells at 2 times antiproliferative IC50 after 48 hrs by Western blot method; format: cell-based; how it was run: as §2
[8] = target: T1, MAP kinase p38 (Homo sapiens, UniProt O15264+Q15759+Q16539+P53778); experiment: Inhibition of p38 phosphorylation at Thr180/Tyr182 residues in human A549 cells at 2 times antiproliferative IC50 after 48 hrs by Western blot method; format: cell-based; how it was run: as §2
[9] = system: A549; experiment: Induction of apoptosis in human A549 cells assessed as early apoptotic cells at 2 times antiproliferative IC50 after 48 hrs by Annexin V-FITC/propidium iodide staining based fluorescence microscopic method (reference value: 0.52%); format: functional
[10] = system: A549; experiment: Downregulation of CDK9/CyclinT1 protein expression in human A549 cells at 2 times antiproliferative IC50 after 48 hrs by Western blot method; format: functional, cell-based; how it was run: as §2
[11] = system: A549; experiment: Induction of apoptosis in human A549 cells assessed as necrotic cells at 2 times antiproliferative IC50 after 48 hrs by Annexin V-FITC/propidium iodide staining based fluorescence microscopic method (reference value: 0%); format: functional
[12] = system: A549; experiment: Induction of apoptosis in human A549 cells assessed as late apoptotic cells at 2 times antiproliferative IC50 after 48 hrs by Annexin V-FITC/propidium iodide staining based fluorescence microscopic method (reference value: 0%); format: functional
[13] = system: A549; experiment: Induction of apoptosis in human A549 cells assessed as viable cells at 2 times antiproliferative IC50 after 48 hrs by Annexin V-FITC/propidium iodide staining based fluorescence microscopic method (reference value: 99.48%); format: functional
[14] = system: A549; experiment: Downregulation of TGM2 protein expression in human A549 cells at 2 times antiproliferative IC50 after 48 hrs by Western blot method; format: functional, cell-based; how it was run: as §2
[15] = target: T1, MAP kinase p38; experiment: Inhibition of MAPK p38 (unknown origin); format: protein assay

Chain of Cellular tumor antigen p53 (Homo sapiens) (P04637 whole entry, looked up): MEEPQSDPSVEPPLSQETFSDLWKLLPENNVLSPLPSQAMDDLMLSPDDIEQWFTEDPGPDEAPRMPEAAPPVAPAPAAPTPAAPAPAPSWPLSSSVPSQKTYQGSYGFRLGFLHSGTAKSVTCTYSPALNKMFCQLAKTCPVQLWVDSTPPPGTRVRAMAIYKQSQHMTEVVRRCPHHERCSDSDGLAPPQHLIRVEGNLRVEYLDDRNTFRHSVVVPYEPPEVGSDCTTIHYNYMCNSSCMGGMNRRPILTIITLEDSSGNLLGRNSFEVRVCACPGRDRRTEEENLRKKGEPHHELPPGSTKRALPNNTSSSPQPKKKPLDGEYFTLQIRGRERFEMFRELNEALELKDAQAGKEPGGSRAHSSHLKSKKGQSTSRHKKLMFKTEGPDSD

| SMILES | IC50 [1] [µM] | IC50 [2] [µM] | IC50 [3] [µM] | IC50 [4] [µM] | IC50 [5] [µM] | further results |
| --- | --- | --- | --- | --- | --- | --- |
| CC(C)NC(=N)c1ccc2[nH]c(-c3ccc(OCc4cn(-c5ccccc5)nn4)cc3)nc2c1 | > 100 | 16.6 | 62.1 | 0.99 | > 100 |  |
| CC(C)NC(=N)c1ccc2[nH]c(-c3cn(-c4ccc(Cl)cc4)nn3)nc2c1 | 16 | 0.85 | 32.5 | 6.85 | 27.1 |  |
| CC(C)NC(=N)c1ccc2[nH]c(-c3ccc(OCc4cn(-c5ccc(F)cc5)nn4)cc3)nc2c1 | 0.71 | 0.59 | 37.9 | 0.66 | 8.37 |  |
| Clc1ccc(-n2cc(COc3ccc(-c4nc5cc(C6=NCCN6)ccc5[nH]4)cc3)nn2)cc1 | 16.9 | 0.22 | 3.65 | 2.24 | 0.06 |  |
| Clc1ccc(-n2cc(COc3ccc(-c4nc5ccccc5[nH]4)cc3)nn2)cc1 | > 100 | > 100 | 99.3 | 1.11 | 7.96 |  |
| CC(C)NC(=N)c1ccc2[nH]c(-c3ccc(OCc4cn(-c5ccc(Cl)cc5)nn4)cc3)nc2c1.Cl | > 100 | 17.5 | 48.7 | 8.04 | 0.05 | Activity [6]: inactive; inhibition [7]: Active; inhibition [8]: Active; Activity [9]: 28.33%; Activity [10]: inactive; Activity [11]: 2.78%; Activity [12]: 40%; Activity [13]: 28.89%; Activity [14]: inactive |
| CC(C)NC(=N)c1ccc2[nH]c(-c3ccc(OCc4cn(Cc5ccccc5)nn4)cc3)nc2c1 | > 100 | 8.8 | 58.6 | 65.4 | 6.18 |  |
| CC(C)NC(=N)c1ccc2[nH]c(-c3ccc(OCc4cn(-c5ccc(I)cc5)nn4)cc3)nc2c1 | 5.13 | 0.51 | 0.69 | 0.2 | 0.08 |  |
| CC(C)NC(=N)c1ccc2[nH]c(-c3ccc(OCc4cn(Cc5ccc(Cl)cc5)nn4)cc3)nc2c1 | > 100 | > 100 | 36.5 | 0.7 | 4.98 |  |
| Clc1ccc(-n2cc(COc3ccc(-c4nc5ccc(Cl)cc5[nH]4)cc3)nn2)cc1 | 3.74 | 3.54 | 4.28 | 1.52 | 2.91 |  |
| c1ccc(-n2cc(COc3ccc(-c4nc5cc(C6=NCCN6)ccc5[nH]4)cc3)nn2)cc1 | 26.2 | 7.78 | 29.6 | 0.1 | 49.7 |  |
| FC(F)(F)c1ccc(-n2cc(COc3ccc(-c4nc5cc(C6=NCCN6)ccc5[nH]4)cc3)nn2)cc1 | 0.65 | 2.69 | 6.35 | 0.69 | 0.59 |  |
| O=c1[nH]cc(F)c(=O)[nH]1 [FLUOROURACIL] |  |  |  |  | 2.8 |  |
| Cc1ccc(-n2nc(C(C)(C)C)cc2NC(=O)Nc2nc(CCOCc3ccncc3)cs2)cc1 |  |  |  |  |  | IC50 [15]: 0.586 µM |
| Clc1ccc(-n2cc(-c3nc4cc(C5=NCCN5)ccc4[nH]3)nn2)cc1 | 0.83 | 0.69 | 1.67 | 2.72 | 3.86 |  |
| N=C(N)c1ccc2[nH]c(-c3ccc(OCc4cn(-c5ccc(Cl)cc5)nn4)cc3)nc2c1 | 18.5 | 0.8 | 7.57 | 5.03 | 0.05 |  |
| Fc1ccc(-n2cc(COc3ccc(-c4nc5cc(C6=NCCN6)ccc5[nH]4)cc3)nn2)cc1 | > 100 | 0.98 | 2.31 | 0.09 | > 100 |  |
| N=C(N)c1ccc2[nH]c(-c3ccc(OCc4cn(-c5ccccc5)nn4)cc3)nc2c1 | 29.9 | 18.8 | 31.5 | 8.08 | 53.3 |  |
| N=C(N)c1ccc2[nH]c(-c3ccc(OCc4cn(Cc5ccccc5)nn4)cc3)nc2c1 | 34.4 | 13.7 | 30.9 | 0.89 | 9.47 |  |
| N=C(N)c1ccc2[nH]c(-c3ccc(OCc4cn(-c5ccc(F)cc5)nn4)cc3)nc2c1 | > 100 | 7.39 | 37.9 | 0.7 | 81 |  |
| Ic1ccc(-n2cc(COc3ccc(-c4nc5cc(C6=NCCN6)ccc5[nH]4)cc3)nn2)cc1 | 0.86 | 0.42 | 0.37 | 0.22 | > 100 |  |
| Brc1ccc(-c2c[nH]c([C@@H]3Cc4ccccc4CN3)n2)cc1 |  |  |  |  |  | IC50 [15]: 1.9 µM |
| N=C(N)c1ccc2[nH]c(-c3ccc(OCc4cn(-c5ccc(I)cc5)nn4)cc3)nc2c1 | 21.5 | 6.45 | 0.95 | 0.62 | 0.45 |  |
| CC(C)NC(=N)c1ccc2[nH]c(-c3ccc(OCc4cn(-c5ccc(C(F)(F)F)cc5)nn4)cc3)nc2c1 | > 100 | 13.7 | 50.1 | 0.32 | 85.8 |  |
| CC(C)NC(=N)c1ccc2[nH]c(CCc3cn(-c4ccc(Cl)cc4)nn3)nc2c1 | 36.1 | 3.11 | 56.8 | 3.71 | 33.4 |  |
| Cl.c1ccc(Cn2cc(COc3ccc(-c4nc5cc(C6=NCCN6)ccc5[nH]4)cc3)nn2)cc1 | 29.2 | 6.67 | 28.1 | 6.89 | 0.07 | Activity [6]: Active; inhibition [7]: Active; inhibition [8]: Active; Activity [9]: 27.49%; Activity [10]: Active; Activity [11]: 6.43%; Activity [12]: 16.37%; Activity [13]: 49.71%; Activity [14]: Active |
| N=C(N)c1ccc2[nH]c(-c3ccc(OCc4cn(-c5ccc(C(F)(F)F)cc5)nn4)cc3)nc2c1 | 2.09 | 0.32 | 0.36 | 0.52 | 0.84 |  |
